Laboratory results reported in ChEMBL document CHEMBL2203159, “Synthesis and structure-activity relationships of fibrate-based analogues inside PPARs” (Bioorg Med Chem Lett, 2012).

Tests used:
[1] = molecular target: T1, Peroxisome proliferator-activated receptor gamma (Homo sapiens, UniProt P37231); assay: Transactivation of human GAL4-fused PPARgamma ligand binding domain transfected in HEK293 cells after 18 hrs by dual luciferase reporter gene assay; format: cell-based
T1 sequence (P37231 whole entry): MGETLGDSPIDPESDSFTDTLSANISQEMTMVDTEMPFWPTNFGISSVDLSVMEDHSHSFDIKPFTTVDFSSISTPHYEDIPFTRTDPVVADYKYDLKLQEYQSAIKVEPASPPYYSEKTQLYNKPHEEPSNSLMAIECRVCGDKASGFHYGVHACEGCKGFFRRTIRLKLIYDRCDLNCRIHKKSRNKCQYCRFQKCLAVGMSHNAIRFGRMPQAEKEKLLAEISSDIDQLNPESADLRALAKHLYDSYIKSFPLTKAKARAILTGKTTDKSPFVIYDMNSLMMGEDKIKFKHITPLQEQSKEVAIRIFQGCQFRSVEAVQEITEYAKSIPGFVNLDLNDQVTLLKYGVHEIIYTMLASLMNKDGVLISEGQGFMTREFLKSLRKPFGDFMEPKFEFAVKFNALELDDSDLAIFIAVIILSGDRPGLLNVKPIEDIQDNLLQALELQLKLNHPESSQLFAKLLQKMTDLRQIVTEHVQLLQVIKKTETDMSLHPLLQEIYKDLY

[2] = molecular target: T2, Peroxisome proliferator-activated receptor alpha (Homo sapiens, UniProt Q07869); assay: Transactivation of human GAL4-fused PPARalpha ligand binding domain transfected in HEK293 cells after 18 hrs by dual luciferase reporter gene assay; format: cell-based
T2 sequence (Q07869 whole entry): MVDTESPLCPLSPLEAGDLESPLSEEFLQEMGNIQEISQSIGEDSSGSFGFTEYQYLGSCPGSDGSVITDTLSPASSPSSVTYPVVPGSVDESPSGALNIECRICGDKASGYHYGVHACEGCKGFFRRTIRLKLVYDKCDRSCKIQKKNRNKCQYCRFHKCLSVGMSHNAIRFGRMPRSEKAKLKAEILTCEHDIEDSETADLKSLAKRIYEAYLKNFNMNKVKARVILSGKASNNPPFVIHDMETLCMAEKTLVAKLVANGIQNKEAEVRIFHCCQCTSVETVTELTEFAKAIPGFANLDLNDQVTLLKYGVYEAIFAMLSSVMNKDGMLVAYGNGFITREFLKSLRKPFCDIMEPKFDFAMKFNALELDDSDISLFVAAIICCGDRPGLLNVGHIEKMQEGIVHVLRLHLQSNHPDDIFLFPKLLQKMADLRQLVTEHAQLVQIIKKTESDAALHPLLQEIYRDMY
Method in brief: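 HEK293 cells carried a GAL4–PPAR chimera and a GAL4-responsive luciferase reporter in a transactivation assay. Compounds were tested at 1 to 150 µM in at least two separate experiments, and results are given ± SEM.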

[3] = molecular target: T3, Peroxisome proliferator-activated receptor alpha (Homo sapiens) (UniProt Q07869); assay: Transactivation of human GAL4-fused PPARalpha ligand binding domain transfected in HEK293 cells at 150 uM after 18 hrs by dual luciferase reporter gene assay relative to clofibric acid; format: cell-based
T3 sequence (whole entry): T2 sequence (Q07869 whole entry)
Method in brief: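 This is a GAL4–PPAR transactivation assay in HEK293 cells with a GAL4-responsive luciferase reporter, run in at least two separate experiments. Efficacy is the percentage of the maximum fold induction obtained with the reference agonist clofibric acid. Results are given ± SEM.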

[4] = molecular target: T3, Peroxisome proliferator-activated receptor alpha (Homo sapiens); assay: Transactivation of PPARalpha in human HepG2 cells assessed as increase in CPT1A mRNA expression after 48 hrs by RT-qPCR analysis

Compound | EC50 ([1]; hek293) | EC50 ([2]; read-out: EC50) [µM] | %max [3] [%] | EC50 ([1]; read-out: EC50) [µM] | EC50 ([2]; hek293) | Activity [4]
CC(C)(Oc1ccc(CCCO)cc1)C(=O)O | Not Active | 30.6 | 181 |  |  | 
CC(C)(Oc1ccc(CCCOc2ccc(/N=N/c3ccccc3)cc2)cc1)C(=O)O |  | 42.8 | 81 | 10 |  | 
CC(C)(Oc1ccc(COc2ccc(Oc3ccccc3)cc2)cc1)C(=O)O |  |  |  | 0.8 | Not Active | 
CC(C)(Oc1ccc(COc2ccc(/C=C/c3ccccc3)cc2)cc1)C(=O)O |  | 40.5 | 156 | 6 |  | 
CC(C)(Oc1ccc(COc2ccc(C(=O)c3ccccc3)cc2)cc1)C(=O)O |  |  |  | 5.4 | Not Active | 
CC(C)(Oc1ccc(CCOc2ccc(/C=C/c3ccccc3)cc2)cc1)C(=O)O |  | 11.6 | 81 | 12.6 |  | 
CC(C)(Oc1ccc(CCCOc2nc3ccccc3s2)cc1)C(=O)O |  | 45.8 | 100 | 7.9 |  | 
CCc1ccc(CCOc2ccc(CC3SC(=O)NC3=O)cc2)nc1 (configuration not stated) [PIOGLITAZONE] |  |  |  |  | Not Active | 
CC(C)(Oc1ccc(CCOc2nc3ccccc3s2)cc1)C(=O)O |  | 18.3 | 169 | 39.3 |  | 
CC(C)(Oc1ccc(COc2ccc(C(=O)/C=C/c3ccccc3)cc2)cc1)C(=O)O | Not Active |  |  |  | Not Active | 
CC(C)(Oc1ccc(CCOc2ccc(Oc3ccccc3)cc2)cc1)C(=O)O |  |  |  | 6.9 | Not Active | 
CC(C)(Oc1ccc(Cl)cc1)C(=O)O [CLOFIBRIC ACID] | Not Active |  |  |  |  | 
CC(C)(Oc1ccc(CCO)cc1)C(=O)O | Not Active | 75.1 | 94 |  |  | 
CC(C)(Oc1ccc(CCOc2ccc(/N=N/c3ccccc3)cc2)cc1)C(=O)O |  | 0.6 | 158 | 1.4 |  | Dose-dependent effect
CC(C)(Oc1ccc(CCOc2ccc(C(=O)/C=C/c3ccccc3)cc2)cc1)C(=O)O |  | 64 | 118 | 5.9 |  | 
CC(C)(Oc1ccc(CCCOc2ccc(C(=O)/C=C/c3ccccc3)cc2)cc1)C(=O)O |  |  |  | 0.8 | Not Active | 
CC(C)(Oc1ccc(CO)cc1)C(=O)O |  | 34.5 | 119 | 30 |  | 
CC(C)(Oc1ccc(CCCOc2ccc(Oc3ccccc3)cc2)cc1)C(=O)O |  |  |  | 75.2 | Not Active | 
CC(C)(Oc1ccc(CCOc2ccc(C(=O)c3ccccc3)cc2)cc1)C(=O)O |  |  |  | 54.6 | Not Active | 
CC(C)(Oc1ccc(COc2ccc(/N=N/c3ccccc3)cc2)cc1)C(=O)O |  | 5.6 | 350 |  |  | 
CC(C)(Oc1ccc(CCCOc2ccc(C(=O)c3ccccc3)cc2)cc1)C(=O)O |  |  |  | 5.8 | Not Active | 
CC(C)(Oc1ccc(COc2nc3ccccc3s2)cc1)C(=O)O |  | 44.6 | 125 | 32 |  | 
CC(C)(Oc1ccc(CCCOc2ccc(/C=C/c3ccccc3)cc2)cc1)C(=O)O |  | 9.9 | 125 | 0.8 |  | 
